Data: ChEMBL document CHEMBL1134666, “Design, synthesis, and biological evaluation of novel nucleoside and nucleotide analogues as agents against DNA viruses and/or retroviruses” (J Med Chem, 2001)
In brackets after ≈: the same amount, converted by molar mass.

Assays:
[1] = Inhibitory effects on HSV-1 induced mortality in NMRI mice upon (ip) administration at a dose of 100 mk/kg/day; assay type: functional, Human alphaherpesvirus 1
Outline: (§1)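 Two-week-old NMRI mice (~7 g, 15-20 per group) were infected ip with 4 × 10⁴ units HSV-1 (KOS). Compound was given ip once daily for 6 consecutive days starting 4 h postinfection; controls received saline. Mean day of symptom onset and of death were recorded, with % symptom-free and % surviving at day 21, when the experiment ended.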

[2] = test system: Moloney murine sarcoma virus; test: Inhibition of virus-induced cytopathogenicity against moloney murine sarcoma virus(MSV)in CEM cells in cell protection assay; assay type: functional, organism-based; conditions: CCRF-CEM
Outline: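 Cell-protection assay with Moloney murine sarcoma virus in CEM cells; inhibition of virus-induced cytopathogenicity measured and IC50 derived by linear regression from the average of duplicate determinations.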

MT4 = test: Cellular toxic effect was determined in MT-4 cells; assay type: functional, cell-based; conditions: Homo sapiens
[3] = test system: Human immunodeficiency virus 2; test: Inhibition of cytopathogenicity against human HIV-2(LAV-2) in MT-4 cells; assay type: functional, organism-based; conditions: Human immunodeficiency virus 2, MT4
[4] = test system: Human immunodeficiency virus 1; test: Inhibition of cytopathogenicity against human HIV-1(IIIB) in MT-4 cells; assay type: functional, organism-based; conditions: Human immunodeficiency virus 1, MT4
[5] = Inhibitory effects on HSV-1 induced mortality in NMRI mice upon (ip) administration at a dose of 250 mk/kg/day; assay type: functional, Human alphaherpesvirus 1; outline: as §1
Adenosine deaminase = biological target: T1, Adenosine deaminase (Bos taurus, UniProt P56658); test: Inhibitory activity against adenosine deaminase
T1 sequence (P56658 whole entry): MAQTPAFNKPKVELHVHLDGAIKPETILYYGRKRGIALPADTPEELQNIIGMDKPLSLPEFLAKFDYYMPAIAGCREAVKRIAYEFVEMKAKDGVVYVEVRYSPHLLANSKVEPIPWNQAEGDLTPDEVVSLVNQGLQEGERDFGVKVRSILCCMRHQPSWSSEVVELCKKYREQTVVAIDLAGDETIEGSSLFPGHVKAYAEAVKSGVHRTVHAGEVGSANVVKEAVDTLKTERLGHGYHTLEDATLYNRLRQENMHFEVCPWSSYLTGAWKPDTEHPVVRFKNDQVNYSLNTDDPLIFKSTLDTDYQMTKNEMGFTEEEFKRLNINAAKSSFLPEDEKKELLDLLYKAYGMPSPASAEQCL
Outline: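 Calf mucosal adenosine deaminase. Ki determined by the Kaplan method, with ara-A as substrate and the test compound added to the substrate solutions.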

[6] = Inhibitory effects on HSV-1 induced mortality in NMRI mice upon (ip) administration at a dose of 150 mk/kg/day; assay type: functional, Human alphaherpesvirus 1; outline: as §1
CCRF-CEM = test: Cellular toxic effect was determined in CEM cells; assay type: functional, cell-based; conditions: Homo sapiens
[7] = Inhibitory effect on HSV-1 induced mortality in NMRI mice upon (ip) administration at a dose of 150 mk/kg/day; assay type: functional, Human alphaherpesvirus 1; outline: as §1
[8] = Inhibitory effect on HSV-1 induced mortality in NMRI mice upon (ip) administration at a dose of 250 mk/kg/day; assay type: functional, Human alphaherpesvirus 1; outline: as §1
Vero [9] = test: Maximum velocity constant of the rate of phosphorylation was determined against Vero cell thymidine kinase; assay type: functional, Chlorocebus sabaeus
Vero [10] = test: Maximum velocity constant of the rate of phosphorylation was determined n the presence of Vero cell thymidine kinase; assay type: functional, Chlorocebus sabaeus
[11] = Inhibitory effect on HSV-1 induced mortality in NMRI mice upon (ip) administration at a dose of 100 mk/kg/day; assay type: functional, Human alphaherpesvirus 1; outline: as §1

Row | Compound | IC50 [2] [µg/mL] | IC50 (MT4) [µg/mL] | IC50 [3] [µg/mL] | IC50 [4] [µg/mL] | Animal death [5] [%] | Symptom initiation [5] [%] | IC50 (CCRF-CEM) [µg/mL] | other results
1 | COC1=C(OC)/C(=C/COP(=O)(O)COCCn2cnc3c(N)ncnc32)OC1=O | 0.93 (≈ 2.11 µM) | 265 (≈ 600 µM) | 1 (≈ 2.27 µM) | 1.4 (≈ 3.17 µM) | >21 | >21 | 280 (≈ 634 µM) | Animal death [1]: >21%; Symptom initiation [1]: >21%; Ki (Adenosine deaminase): > 800 µM; Animal death [6]: >21%; Symptom initiation [6]: >21%
2 | Nc1ncnc2ncn(CCOCP(=O)(O)O)c12 | 27 (≈ 98.8 µM) | > 300 | 9.1 (≈ 33.3 µM) | 7.8 (≈ 28.6 µM) | – | – | > 300 | Symptom initiation [7]: 15%; Animal death [8]: 20%
3 | COC1=C(OC)/C(=C/COP(=O)(O)COCCn2cnc3c(O)nc(N)nc32)OC1=O | 0.02 (≈ 0.0437 µM) | 14 (≈ 30.6 µM) | 7.1 (≈ 15.5 µM) | 6 (≈ 13.1 µM) | – | – | 13 (≈ 28.4 µM) | –
4 | Nc1ncnc2ncn(COCCO)c12 | – | – | – | – | – | – | – | Relative Vmax (Vero [9]): <3; Animal death [7]: >21%; Animal death [8]: >21%; Symptom initiation [8]: >21%
5 | Nc1ncnc2c1ncn2[C@@H]1O[C@H](COP(=O)(O)O)[C@@H](OP(=O)(O)COCCn2cnc3ncnc(N)c32)[C@H]1O | 17 (≈ 28.2 µM) | 298 (≈ 495 µM) | 6.4 (≈ 10.6 µM) | 5.9 (≈ 9.79 µM) | >21 | >21 | > 300 | Animal death [1]: >21%; Symptom initiation [1]: 16%
6 | COC1=C(OC)/C(=C/COP(=O)(O)OC[C@H]2O[C@@H](n3cnc4c(N)ncnc43)[C@H](O)[C@@H]2OP(=O)(O)COCCn2cnc3ncnc(N)c32)OC1=O | 13 (≈ 16.9 µM) | > 300 | 4.2 (≈ 5.45 µM) | 4.9 (≈ 6.36 µM) | >21 | >21 | > 300 | Animal death [1]: >21%; Ki (Adenosine deaminase): > 800 µM; Animal death [6]: >21%; Symptom initiation [6]: >21%
7 | Nc1ncnc2c1ncn2COCCO | – | – | – | – | – | – | – | Relative Vmax (Vero [10]): <3
8 | Nc1nc2c(ncn2COCCO)c(=O)[nH]1 [ACYCLOVIR] | – | – | – | – | >21 | >21 | – | Animal death [6]: >21%
9 | Nc1ncnc2c1ncn2CCOCP(=O)(O)O [ADEFOVIR] | 2 (≈ 7.32 µM) | 274 (≈ 1000 µM) | 3.8 (≈ 13.9 µM) | 4.1 (≈ 15 µM) | – | – | 285 (≈ 1040 µM) | Animal death [11]: 17%; Animal death [7]: >21%; Animal death [8]: >21%; Symptom initiation [8]: >21%
10 | Nc1nc2c(ncn2CCOCP(=O)(O)O)c(=O)[nH]1 [GS-438] | 0.19 (≈ 0.657 µM) | 16 (≈ 55.3 µM) | 18 (≈ 62.2 µM) | 16 (≈ 55.3 µM) | – | – | 12 (≈ 41.5 µM) | –
11 | Nc1ncnc2c1ncn2[C@@H]1O[C@H](CO)[C@@H](O)[C@@H]1O [VIDARABINE] | – | – | – | – | – | – | – | Relative Vmax (Vero [9]): <3
